Measured values reported in ChEMBL document CHEMBL4364301 (Eur J Med Chem, 2019).

Tests used:
Assay type in all cases: functional
DU-145 = assay: Antiproliferative activity against human DU145 cells assessed as reduction in cell growth incubated for 96 hrs by propidium iodide based 2D monolayer assay
Method in brief: (§1)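 After 24 h recovery, compound in medium or medium alone (control wells) was added at 10 half-log concentrations from 0.0032 to 100 µM, in triplicate, with at most 0.3% DMSO. After 96 h, wells were PBS-washed, stained with 7 µg/ml PI and 0.1% Triton X-100, and fluorescence read at 530/620 nm. IC50 came from a 4-parameter fit, geometric mean.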

CWR22R = assay: Antiproliferative activity against human 22Rv1 cells assessed as reduction in cell growth incubated for 96 hrs by propidium iodide based 2D monolayer assay; method in brief: as §1
LNCaP = assay: Antiproliferative activity against human LNCAP cells assessed as reduction in cell growth incubated for 96 hrs by propidium iodide based 2D monolayer assay; method in brief: as §1
VCaP = assay: Antiproliferative activity against human VCaP cells assessed as reduction in cell growth incubated for 96 hrs by propidium iodide based 2D monolayer assay
Method in brief: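 VCaP cells in RPMI 1640 with 10% FCS at 37 °C, 5% CO2, seeded 4,000–20,000 cells/well and left 24 h before dosing. Compounds from DMSO stocks were diluted in half-log steps in medium, 10 concentrations 0.0032–100 μM, triplicate wells, max 0.3% DMSO. After 96 h, cells were washed, stained with 7 μg/ml propidium iodide plus 0.1% Triton X-100 for 1–2 h at room temperature, and fluorescence read at ex 530/em 620 nm.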

Measured: Activity

CC(O)(CS(=O)(=O)c1ccc(F)cc1)C(=O)Nc1ccc(C#N)c(C(F)(F)F)c1 (racemic) [BICALUTAMIDE]
active: DU-145 Dose-dependent effect | CWR22R Dose-dependent effect | LNCaP Dose-dependent effect | VCaP Dose-dependent effect
